Bioassay records from PubChem.
CHOP inh – CHOP inhibition in unfolded protein response. CHO-K1 CHOP-promoter luciferase, tunicamycin-induced, 15-18 h. inhibition, % at 10 µM. actives 3.8% (n = 220,000). AID 2732;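 active means compounds that reduced the stress-induced luciferase reporter signal by more than about 70% of percent inhibition, limit read from the data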;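 further: 0% = tunicamycin plus vehicle and 100% = wells without tunicamycin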
GRIN3A LBD mod – modulates the human NR3A ligand-binding domain; NR3A LBD differential scanning fluorimetry, Tm shift; 0% = protein alone, 100% = glycine-bound protein; Tm shift relative to glycine control, % at 25 µM; actives 2.5% (n = 340,000); AID 1259313;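 active means melting temperature shift of at least 10% of the positive control shift, at one fixed dose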
TbMetRS inhib – Trypanosoma brucei MetRS inhibition; purified T. brucei MetRS, ATP depletion, Kinase-Glo luminescence; inhibition, % at 11.9 µM; actives 0.4% (n = 360,000); AID 624268;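 active means inhibition above a per-plate cutoff of the control wells' mean inhibition plus 3 SD, cut at about 5.5% in these data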;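 further: 0% = DMSO wells median and 100% = median of wells with control inhibitor compound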
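Material: parasite MetRS enzyme / Replication: singlicate, one well per compound / Signal: luminescence of leftover ATP / Schedule: 2 h aminoacylation at 25 °C after 15 min preincubation / Medium: HEPES-MgCl2-KCl buffer plus DTT, spermine, BSA, pyrophosphatase / Doses: 11.9 µM single point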
MPTP inh – permeability transition pore inhibition; isolated mouse mitochondria, Ca2+ swelling absorbance, 30 min; inhibition, % at 10 µM; actives 1.4% (n = 360,000); AID 602449;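 active means inhibition of 50% or more, scaled per plate between neutral and stimulator controls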;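 further: 0% = DMSO wells given calcium and 100% = 1 mM EGTA wells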
EBV gp42 block – inhibitors of Epstein-Barr virus glycoprotein 42. Q1HVG2. Fluorescence polarization binding assay, mP read-out. inhibition, % (tested at 21.74 µM). actives 0.42% (n = 220,000); in the data active means inhibition above about 50%
Target sequence (Q1HVG2 whole entry, looked up): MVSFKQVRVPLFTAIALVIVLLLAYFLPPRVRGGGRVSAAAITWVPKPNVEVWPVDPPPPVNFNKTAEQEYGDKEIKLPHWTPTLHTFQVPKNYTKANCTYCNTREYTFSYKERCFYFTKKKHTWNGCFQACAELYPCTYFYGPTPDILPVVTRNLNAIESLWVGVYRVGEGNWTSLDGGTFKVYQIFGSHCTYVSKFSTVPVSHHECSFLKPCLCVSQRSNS
WT yeast gro inh – growth inhibition of WT yeast, mitochondrial fusion screen; mitochondrial fusion phenotypic screen, WT strain; inhibition, % at 10 µM; actives 2.1% (n = 190,000); in the data active means inhibition above about 58%; tested in S. cerevisiae
Rh123 counter – Rhodamine 123 counter-screen of mitochondrial pore hits | AID 624504 | shares compounds with MPTP inh | isolated mitochondria, membrane potential, Rhodamine 123 fluorescence | inhibition, % at 10 µM | actives 78% (n = 5,000); in the data active means inhibition above about 22%;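 further: 0% = DMSO vehicle and 100% = positive control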
MPTP swell DR – dose response confirmation of mitochondrial permeability transition pore inhibitors | actives 58% (n = 780) | shares compounds with MPTP inh | IC50, µM | isolated mitochondria swelling, absorbance | AID 651561; in the data active means IC50 below about 20 µM
MPTP counter DR – active in counter-screen for permeability transition pore inhibitors; isolated mitochondria counterscreen, fluorescence read-out; actives 49% (n = 780); IC50, µM; shares compounds with MPTP inh; in the data active means IC50 below about 80 µM
* hit, by the source's call; i = inactive; . = not tested or not shown; + = active, no number. Compounds with a hit are over-represented: about 6.4% of the library has one in this group of screens.

SMILES	CHOP inh	GRIN3A LBD mod	TbMetRS inhib	MPTP inh	EBV gp42 block	WT yeast gro inh	Rh123 counter	others
c1ccc2c(CN3CCCCC3)c[nH]c2c1	-20	-1	0	3	-3	.	.
Cc1cc(OC(=O)c2cccs2)c2c3c(c(=O)oc2c1)CCCC3	18	-2	-2	68*	-5	38	86*
CCOc1ccc(N2C(=O)NC(=O)/C(=C\c3ccc(N4CCCCC4)o3)C2=O)cc1	24	-12	0	1	-346	-3	.
N#CC(C#N)=C(C#N)c1ccc(Nc2ccccc2)cc1	.	-7	0	118*	.	.	61*
CCN(CC)S(=O)(=O)c1ccc(C)c(NCC(=O)Nc2ccc(C#N)c(Cl)c2)c1	54	6	0	77*	-2	9	87*
CCC(=Nc1ccc2c(c1)CCC2)c1c(O)n(C)c(=O)n(C)c1=O	.	0	0	-4	.	.	.
CSc1ncc(/C=C2/C(=O)NC(=O)N(C3CCCCC3)C2=O)cn1	-28	-2	0	90*	-39	-8	-10	MPTP swell DR=3.4*;MPTP counter DR=>80
C=C1C(=O)OC2C1CCC(C)C1(O)C=CC(=O)C21C (centres undefined)	.	-4	1	-2	.	.	.
CC(C)NS(=O)(=O)c1ccc(OCC(=O)N2CCN(Cc3ccc4c(c3)OCO4)CC2)c(Cl)c1	28	2	0	54*	-3	2	32*
Cc1[nH]c2ccc(O)cc2c1CCN	-5	0	-1	-2	.	.	.
c1ccc(Nc2ccc(Nc3ccccc3)cc2)cc1	.	4	-1	3	.	.	.
O=C(CNC(=O)c1cccc(Cl)c1)Nc1ccc(Br)cc1C(=O)c1ccccc1	56	-6	0	20	4	28	.
Cc1[nH]c2c(C(F)(F)F)cccc2c1CCN	.	-1	0	73*	-3	-5	-7	MPTP swell DR=i;MPTP counter DR=>80
Cc1cc(O)c2c3c(c(=O)oc2c1)CCC(C)C3 (centres undefined)	.	3	-1	57*	.	.	89*
CCOC(=O)c1ccc(N=C(CC)c2c(O)n(C)c(=O)n(C)c2=O)cc1	3	-2	0	90*	-11	.	3	MPTP swell DR=2.1*;MPTP counter DR=23*
CCN1/C(=C/C=C/C2=[N+](CC)c3ccccc3C2(C)C)C(C)(C)c2ccccc21	.	.	-1	+	.	.	92*
Cc1cc(OC(=O)c2ccco2)c2c3c(c(=O)oc2c1)CCCC3	76*	-2	0	104*	-16	17	87*
Cc1ccc(-c2cc(-c3ccc(C)cc3)[n+](-c3ccc(C(=O)O)cc3)c(-c3ccc(C)cc3)c2)cc1	.	1	0	0	.	.	.
CCOc1cc(CNCCc2c[nH]c3ccccc23)cc(Cl)c1OC	89*	-1	-1	95*	0	10	16	MPTP swell DR=3.4*;MPTP counter DR=18*
O=c1oc2ccccc2c(O)c1C(c1ccc([N+](=O)[O-])cc1)c1c(O)c2ccccc2oc1=O	4	-1	0	42	12	2	.
CC(C)c1ccc(C(c2c(O)c3ccccc3oc2=O)c2c(O)c3ccccc3oc2=O)cc1	.	.	0	78*	.	.	2	MPTP swell DR=3.9*;MPTP counter DR=<2.5*
OC1(c2ccc(Cl)cc2)CCN(Cc2c[nH]c3ccccc23)CC1	-5	1	0	94*	.	.	-16	MPTP swell DR=5.3*;MPTP counter DR=>80
CN1C(=O)/C(=C\c2ccc(N3CCCCCC3)cc2)C(=O)NC1=S	10	4	0	71*	-16	.	-10	MPTP swell DR=i;MPTP counter DR=57*
CCOc1cc(C)cc2oc(=O)c3c(c12)CCCC3	.	1	-1	-1	.	.	.
O=C(N/N=C/c1c(O)n(-c2ccccc2)c(=S)[nH]c1=O)c1ccccc1	-6	-6	0	-22	-6	.	.
SMILES	CHOP inh	GRIN3A LBD mod	TbMetRS inhib	MPTP inh	EBV gp42 block	WT yeast gro inh	Rh123 counter	others
COC(=O)OCC12CCC(O1)C1(C)C(=O)OCC21 (centres undefined)	22	-3	1	0	-9	-4	.
O=C(CNC(=O)c1ccc(Cl)cc1)Nc1ccc(Br)cc1C(=O)c1ccccc1	4	4	-1	50*	-5	11	67*
CN1/C(=C\C=C2C(=O)NC(=O)NC2=O)C(C)(C)c2ccccc21	16	0	-1	-1	-314	8	.
Nc1c2c(nc3sc4c(c13)CCCC4)CCCC2	25	-1	0	55*	-19	76	80*
CNCC(O)c1cccc(OC(=O)c2ccccc2C)c1 (centres undefined)	14	-1	-1	61*	-13	-7	-5	MPTP swell DR=8.9*;MPTP counter DR=>80
Cc1ccccc1NC(=O)NCCN1CC1	-1	-1	-1	-1	-17	.	.
Oc1c(Cl)cccc1Cc1cc(Cl)cc(Cl)c1O	.	12*	0	81*	.	.	64*
Cc1cc(OCC(=O)O)c2c3c(c(=O)oc2c1)CCCC3	-5	1	-1	-3	2	16	.
CN(C)c1ccc(/C=C/C=C2/C(=O)NC(=O)N(c3ccccc3)C2=O)cc1	84*	2	-1	51*	-58	27	-28
CCCCCCCC(=O)NC(Oc1ccccc1[N+](=O)[O-])C(Cl)(Cl)Cl (centres undefined)	64	-8	0	70*	2	18	59*
COC(=O)C1=C(c2ccc(-c3ccccc3)c(F)c2)C[C@@H]2CC[C@H]1N2C(=O)N1CCCC1	.	-1	0	4	.	.	.
CN1CCN(c2cc(N3CCCCCC3)c(F)cc2[N+](=O)[O-])CC1	18	3	0	52*	-10	17	-6	MPTP swell DR=13*;MPTP counter DR=>80
CC(C)CCN1CCN(Cc2c(F)cccc2Cl)CC1CCO (centres undefined)	14	-4	-1	1	1	11	.
Clc1ccccc1CN1CCNCC1	.	1	0	0	.	.	.
O=P(O)(Oc1ccccc1)OC(c1ccccc1)C(F)(F)F (centres undefined)	3	-1	-2	-4	6	-2	.
Cc1ccc(C[n+]2c(-c3ccc(C)cc3)cc(-c3ccc(C)cc3)cc2-c2ccc(C)cc2)cc1	.	-41	0	93*	.	.	116*
CNC(=O)Oc1cccc2ccccc12	-2	1	0	2	-8	.	.
OC(c1cccc(Cl)c1)(c1cccc(Cl)c1)C1CN2CCC1CC2 (centres undefined)	43	-1	1	72*	-9	-16	-10
O=[N+]([O-])c1ccc(N2CCNCC2)c(Cl)c1	16	-3	1	0	3	-12	.
CNCC[C@H](Oc1cccc2ccccc12)c1cccs1	3	-3	-3	94*	-7	34	-13	MPTP swell DR=3.9*;MPTP counter DR=68*
